Test [1] can be described thus: Inhibition of Staphylococcus aureus sortase A deltaN59 mutant assessed as Dap(Dnp) hydrolysis by FRET assay.
Test [2] can be described thus: Inhibition of Staphylococcus aureus sortase A deltaN59 mutant assessed as Dap(Dnp) hydrolysis by FRET assay based enzyme kinetics assay. To be noted: read-out: Ki(app).
In test [3] the test system is Staphylococcus aureus. Description: Antimicrobial activity against Staphylococcus aureus Newman by microtiter broth dilution method. It counts as functional. In outline:
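S. aureus Newman overnight culture diluted to OD600 0.01, incubated at 37 °C, diluted to OD600 0.005; compound added at final 0.1–100 µM. OD600 followed during overnight growth at 37 °C in plate reader. Growth percentage relative to no-inhibitor cultures and to 10 µg/mL erythromycin. Triplicate.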
For orientation: In broth dilution the organism is exposed to a series of concentrations in liquid medium.

Test [4] can be described thus: Inhibition of Bacillus anthracis sortase A by FRET assay. In a few lines:
(§1)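 B. anthracis SrtA (1.5–15 µM final) preincubated 1 h at 25 °C with compound (0.08–400 µM final, Me2SO) in 20 mM HEPES, 5 mM CaCl2, pH 7.5. Reaction started with 100 µM Abz-LPETG-Dap(Dnp) substrate. Fluorescence read at ex 335/em 420 nm. IC50 from fit of initial velocities, three independent data sets, Hill equation.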

Test [5] can be described thus: Inhibition of Bacillus anthracis sortase A by FRET-based enzyme kinetics assay. To be noted: read-out: Ki(app). In outline: as §1
The subject of test [6] is Staphylococcus aureus.

SMILES strings stand for the structures. ≈ marks a conversion by molar mass, not a printed value. Calls of active or inactive are those of the source.

A word on the IC50: it is the concentration needed to halve the response being measured. In the case of `Cc1ccc(N2C(=O)/C(=C/c3cc(Br)c(O)c([N+](=O)[O-])c3)SC2=S)c(C)c1`, the 50% inhibitory concentration (IC50) in test [1] came out at 35 µM.

On to `CCOc1cnn(-c2cccc(F)c2)c(=O)c1Cl`, for which the IC50 in test [1] was more than 50 µM.

For the compound `O=c1c(Cl)c(Cl)cnn1-c1ccccc1`, the IC50 in test [1] was more than 50 µM. As to `CCOc1c(SSC)cnn(-c2ccccc2)c1=O`, the Ki in test [2] was 0.4 µM. For the compound `CN1C(=O)/C(=C/c2cc([N+](=O)[O-])cc(Br)c2O)SC1=S`, the IC50 in test [1] worked out at 14 µM.

`CCOc1cnn(-c2cccc(C)c2)c(=O)c1S`: the IC50 in test [1] was 3.1 µM. The outcome in the test with Staphylococcus aureus [3] was inactive. Consider `CC1=NN(c2ccccc2)C(=S)/C1=C/Nc1ccccc1O`, for which the IC50 in test [1] is 22 µM. The same measure, in the same setting: then `O=C1/C(=C/c2cc([N+](=O)[O-])cc(Br)c2O)SC(=S)N1c1ccc([N+](=O)[O-])cc1`, with 12 µM; and `CC1=NN(c2ccccc2)C(=S)/C1=C/Nc1ccc(C)cc1C`, with 68 µM.

`CC1=NN(c2ccccc2)C(=S)/C1=C/Nc1ccccn1`: the IC50 is 0.76 µM in test [1] and 1.4 µM in test [4]. Also, the outcome with Staphylococcus aureus [3] was inactive. For the compound `CC1=NN(c2ccccc2)C(=S)/C1=C/Nc1c(Br)cc(Br)cc1Br`, the Ki in test [5] came out at 1.7 µM. Also, in the test with Staphylococcus aureus [3], the outcome was inactive.

Turning to `CC1=NN(c2ccccc2)C(=S)/C1=C/Nc1ccc(I)cc1`, the IC50 in test [1] worked out at 42 µM. Regarding `CC1=NN(c2ccccc2)C(=O)/C1=C/Nc1ccc([N+](=O)[O-])cc1`, in test [1], the IC50 amounted to 56 µM. Moreover, in test [2], the Ki turned out to be 0.3 µM. For the compound `CC1=NN(c2ccccc2)C(=S)/C1=C/Nc1cc([N+](=O)[O-])ccc1O`, the IC50 in test [1] is 14 µM. Take `CC1=NN(c2ccccc2)C(=S)/C1=C/NC1CCCCC1`: the IC50 in test [1] was 115 µM. With `O=c1c(Cl)c(Cl)cnn1-c1cccc(Br)c1`, in test [1], the IC50 is more than 50 µM. With `CCOc1c(SSc2ccccn2)cnn(-c2ccccc2)c1=O`, the Ki in test [2] was 0.03 µM. For the compound `COc1c(Cl)cnn(-c2ccccc2)c1=O`, the concentration for half-maximal inhibition (IC50) in test [1] is more than 50 µM. With `CCOc1c(S)cnn(-c2cccc(F)c2)c1=O`, the IC50 in test [1] was found to be 5.5 µM. Take `O=C1/C(=C/c2cc([N+](=O)[O-])cc(Br)c2O)SC(=S)N1c1cccc(Cl)c1`: in test [1], the IC50 was 17 µM. Turning to `CCOc1c(SS)cnn(-c2ccccc2)c1=O`, the figures for the IC50 in test [1] and in test [4] were 1.5 µM and 1.2 µM, respectively. On to `Cc1cccc(-n2ncc(Cl)c(Cl)c2=O)c1`, for which the IC50 in test [1] was more than 50 µM. On the same count and under the same terms, the result for `CC(=O)c1ccc(/N=C2\C(=O)NN=C2C)cc1` reads 26 µM. On the same count and under the same terms, the result for `O=c1c(Cl)c(Cl)cnn1-c1ccc([N+](=O)[O-])cc1` reads more than 50 µM. For the compound `CC1=NN(c2ccccc2)C(=S)/C1=C/Nc1ccc(Br)cc1`, in test [1], the IC50 turned out to be 39 µM. In addition, the outcome in the test on Staphylococcus aureus [3] was inactive. As to `CCOc1c(Cl)cnn(-c2ccccc2)c1=O`, in test [1], the half-inhibitory concentration (IC50) is more than 50 µM.

The MIC is the smallest concentration in the dilution series that meets the test's criterion for growth inhibition. Lower therefore signals inhibition by little substance. In the case of `CC1=NN(c2ccccc2)C(=S)/C1=C/Nc1ccc([N+](=O)[O-])cc1`, the Activity in the test on Staphylococcus aureus [6] stood at 58%. Besides, the MIC against Staphylococcus aureus [3] was more than 1000 µM. For the compound `CCOc1c(S)cnn(-c2cccc(Br)c2)c1=O`, the IC50 in test [1] was more than 50 µM. Same read-out and setting: then `CCCN1C(=O)/C(=C/c2ccc(-c3ccccc3)o2)SC1=S`, with 186 µM. Take `CC1=NN(c2ccccc2)C(=S)/C1=C/Nc1ccc(/N=N/c2ccccc2)cc1`: in test [1], the IC50 came to 9 µM. In the test with Staphylococcus aureus [3], the result was inactive. On to `COc1c(Cl)cnn(C2CCCCC2)c1=O`, for which the IC50 in test [1] is more than 50 µM. Same read-out and setting: then `Cc1ccc(/C=C2\SC(=S)N(c3cccc(Cl)c3)C2=O)cc1[N+](=O)[O-]`, with more than 1000 µM; and `COc1c(Cl)cnn(-c2cccc(F)c2)c1=O`, with more than 50 µM. For `O=c1c(Cl)c(Cl)cnn1-c1cccc(F)c1`, in test [1], the IC50 was more than 50 µM.

`COc1c(Cl)cnn(-c2cc(Cl)cc(Cl)c2)c1=O`: the IC50 in test [1] was more than 50 µM. Same read-out and setting: then `CCOc1c(Cl)cnn(-c2cccc(Br)c2)c1=O`, with more than 50 µM; and `CCOc1c(Cl)cnn(-c2cccc(F)c2)c1=O`, with more than 50 µM.

Turning to `CCOc1cnn(-c2cc(Cl)cc(Cl)c2)c(=O)c1S`, the IC50 is 166 µM in test [1] and 5.2 µM in test [4]. In the case of `CCOc1cnn(-c2ccccc2)c(=O)c1S`, the IC50 in test [1] came to 4.4 µM. Consider `CCOc1c(Cl)cnn(C2CCCCC2)c1=O`, for which the IC50 in test [1] is more than 50 µM. With `CSc1cnn(-c2ccccc2)c(=O)c1O`, in test [1], the IC50 was more than 50 µM. On the same count and under the same terms, then `CC1=NN(c2ccccc2)C(=S)/C1=C/Nc1ccc([N+](=O)[O-])cc1O`, with 9.6 µM. As for `CCOc1cnn(-c2ccccc2)c(=O)c1Cl`, the IC50 in test [1] turned out to be 1 µM.

With `COc1c(Cl)cnn(-c2cccc(Br)c2)c1=O`, the IC50 in test [1] was more than 50 µM.

Turning to `Cc1cccc(N2C(=O)/C(=C/c3cc([N+](=O)[O-])cc(Br)c3O)SC2=S)c1`, the IC50 in test [1] amounted to 15 µM. As to `CCn1ncc(SC)c(O)c1=O`, in test [1], the IC50 was more than 50 µM. Still for that read-out and setting: then `COc1c(Cl)cnn(-c2cccc(C)c2)c1=O`, with more than 50 µM. Take `CCSc1c(S)cnn(-c2ccccc2)c1=O`: the Ki is 0.3 µM in test [5] and 1.4 µM in test [2]. In the test with Staphylococcus aureus [3], the result was inactive.

For the compound `CCOc1c(S)cnn(-c2ccccc2)c1=O`, in test [2], the Ki was found to be 0.2 µM. The compound `Cc1ccc(N2C(=O)/C(=C/c3cc([N+](=O)[O-])cc(Br)c3O)SC2=S)c(C)c1` showed an Activity in the test with Staphylococcus aureus [6] of 84%. In addition, the IC50 in test [1] worked out at 3.7 µM. Besides, 10 µM (≈ 4.65 µg/mL) was the least that counted as inhibitory in the test with Staphylococcus aureus [3] (MIC).

Consider `CC1=NN(c2ccccc2)C(=S)/C1=C/Nc1ccc(C)c(C)c1`, for which the half-maximal inhibitory concentration (IC50) in test [1] is 52 µM. Regarding `O=c1c(OCc2ccccc2)c(O)cnn1-c1ccccc1`, the IC50 in test [1] and in test [4] was more than 50 µM throughout. With `CCN1C(=O)/C(=C/c2ccc(-c3cccc(Cl)c3)o2)SC1=S`, the IC50 in test [1] was determined as 109 µM. Same read-out and setting: then `CCOc1c(Cl)cnn(-c2cc(Cl)cc(Cl)c2)c1=O`, with more than 50 µM. `COc1c(O)cnn(-c2ccccc2)c1=O`: the IC50 in test [1] and in test [4] was more than 50 µM each time.

As for `CCOc1cnn(-c2ccc([N+](=O)[O-])cc2)c(=O)c1Cl`, the IC50 in test [1] is 219 µM. On the same count and under the same terms, the result for `CC1=NN(c2ccccc2)C(=S)/C1=C/Nc1ccccc1Cl` reads 54 µM; that for `CCOc1cnn(C2CCCCC2)c(=O)c1Cl`, more than 50 µM.

As to `CC1=NN(c2ccccc2)C(=S)/C1=C/Nc1ccc([N+](=O)[O-])cc1[N+](=O)[O-]`, the IC50 in test [1] came out at 6.8 µM.

For the compound `CCOc1c(Cl)cnn(-c2ccc([N+](=O)[O-])cc2)c1=O`, in test [1], the half-inhibitory concentration (IC50) was more than 50 µM. Turning to `CCOc1c(S)cnn(C2CCCCC2)c1=O`, the IC50 in test [1] was 17.9 µM.

On to `CCOc1cnn(-c2cccc(C)c2)c(=O)c1Cl`, for which, in test [1], the IC50 was more than 50 µM. As to `O=C(/C=C/c1ccc([N+](=O)[O-])cc1)c1ccccc1`, in test [1], the IC50 stood at 51 µM.

Consider `CSc1cnn(-c2ccccc2)c(=O)c1Cl`, for which the half-inhibitory concentration (IC50) in test [1] is more than 50 µM. For the compound `CCSc1c(O)cnn(-c2ccccc2)c1=O`, the concentration for half-maximal inhibition (IC50) in test [1] and in test [4] was more than 50 µM in each case. For the compound `CCOc1c(S)cnn(-c2cc(Cl)cc(Cl)c2)c1=O`, the IC50 in test [1] is 301 µM. Turning to `O=c1c(Cl)c(Cl)cnn1-c1cc(Cl)cc(Cl)c1`, in test [1], the IC50 is 61 µM. Consider `C=CCN1C(=O)/C(=C/c2ccc(-c3ccccc3)o2)SC1=S`, for which the IC50 worked out at 199 µM in test [1] and 27 µM in test [4]. For the compound `CCN1C(=O)/C(=C/c2ccc(-c3ccccc3[N+](=O)[O-])o2)SC1=S`, the IC50 in test [1] was 104 µM. For `O=C1/C(=C/c2ccc(-c3ccccc3)o2)SC(=S)N1Cc1ccccc1`, the 50% inhibitory concentration (IC50) in test [1] is 492 µM. In the test on Staphylococcus aureus [6], `COc1c(S)cnn(-c2cccc(Cl)c2)c1=O` displayed an Activity of 50%. The IC50 in test [1] turned out to be 4.5 µM. Besides, in the test on Staphylococcus aureus [3], the MIC is more than 1000 µM. As for `CCOc1cnn(-c2cccc(Br)c2)c(=O)c1Cl`, in test [1], the IC50 is more than 50 µM.

On to `CCOc1c(S)cnn(-c2ccc([N+](=O)[O-])cc2)c1=O`, for which the IC50 in test [1] was found to be 30 µM. On the same count and under the same terms, the result for `CC1=NN(c2ccc(Cl)cc2)C(=O)/C1=C/Nc1ccc([N+](=O)[O-])cc1C` reads 45 µM; that for `Cc1ccc(N2C(=O)/C(=C/c3cccc([N+](=O)[O-])c3)SC2=S)c(C)c1`, 119 µM; that for `CCOc1c(S)cnn(-c2cccc(C)c2)c1=O`, 3.3 µM. Still for that read-out and setting: then `COc1cnn(-c2ccccc2)c(=O)c1S`, with 9.3 µM.

On to `CC1=NN(c2ccccc2)C(=S)/C1=C/Nc1ccc([N+](=O)[O-])cc1Br`, for which the IC50 in test [1] is 8.9 µM. The same measure, in the same setting: the result for `CCOc1c(Cl)cnn(-c2cccc(C)c2)c1=O` reads more than 50 µM; that for `CC1=NN(c2ccc(C)cc2)C(=O)/C1=C/Nc1ccc([N+](=O)[O-])cc1`, 62 µM. On to `CCOc1cnn(-c2cccc(F)c2)c(=O)c1S`, for which the IC50 in test [1] came out at 5.7 µM; in test [4], 0.9 µM.

With `CN1C(=O)/C(=C/c2ccc(-c3ccccc3)o2)SC1=S`, the IC50 in test [1] came to 405 µM. Consider `O=c1c(Cl)c(Cl)cnn1C1CCCCC1`, for which the 50% inhibitory concentration (IC50) was more than 50 µM in test [1] and 14 µM in test [4]. For `CC1=NN(c2ccc(Cl)cc2)C(=O)/C1=C/Nc1ccc([N+](=O)[O-])cc1`, in test [1], the IC50 is 48 µM. Still for that read-out and setting: then `CC1=NOC(=O)/C1=N\c1ccc([N+](=O)[O-])cc1`, with 17 µM.

(Values after ChEMBL document CHEMBL1152629, “Discovery and structure-activity relationship analysis of Staphylococcus aureus sortase A inhibitors” (Bioorg Med Chem, 2009).)
